ChEMBL document CHEMBL5376013, “Design, synthesis and biological evaluation of novel morpholinopyrimidine-5-carbonitrile derivatives as dual PI3K/mTOR inhibitors” (RSC Med Chem, 2024)

Key:
Type in all cases: functional
Conditions in all cases: read-out: GI
CCRF-CEM = experiment: Antitumor activity against human CCRF-CEM cells assessed as growth inhibition at 10 uM relative to control
Method in brief: (§1)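 After drug addition, plates were incubated 48 h at 37 °C under 5% CO2. Adherent cells were fixed with cold TCA (10% final, 60 min, 4 °C) and suspension cells with 16% final TCA. Staining used 0.4% SRB in 1% acetic acid, solubilized in 10 mM trizma, read at A515. Percent growth was calculated from time-zero, control and treated absorbances.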

K562 = experiment: Antitumor activity against human K562 cells assessed as growth inhibition at 10 uM relative to control; method in brief: as §1
MOLT-4 = experiment: Antitumor activity against human MOLT-4 cells assessed as growth inhibition at 10 uM relative to control; method in brief: as §1
RPMI-8226 = experiment: Antitumor activity against human RPMI-8226 cells assessed as growth inhibition at 10 uM relative to control; method in brief: as §1
EKVX = experiment: Antitumor activity against human EKVX cells assessed as growth inhibition at 10 uM relative to control; method in brief: as §1
NCI-H226 = experiment: Antitumor activity against human NCI-H226 cells assessed as growth inhibition at 10 uM relative to control; method in brief: as §1
NCI-H23 = experiment: Antitumor activity against human NCI-H23 cells assessed as growth inhibition at 10 uM relative to control; method in brief: as §1
NCI-H322M = experiment: Antitumor activity against human NCI-H322M cells assessed as growth inhibition at 10 uM relative to control; method in brief: as §1
NCI-H522 = experiment: Antitumor activity against human NCI-H522 cells assessed as growth inhibition at 10 uM relative to control; method in brief: as §1
COLO 205 = experiment: Antitumor activity against human COLO 205 cells assessed as growth inhibition at 10 uM relative to control; method in brief: as §1
HCT-116 = experiment: Antitumor activity against human HCT-116 cells assessed as growth inhibition at 10 uM relative to control; method in brief: as §1
HCT-15 = experiment: Antitumor activity against human HCT-15 cells assessed as growth inhibition at 10 uM relative to control; method in brief: as §1
HT-29 = experiment: Antitumor activity against human HT-29 cells assessed as growth inhibition at 10 uM relative to control; method in brief: as §1
KM12 = experiment: Antitumor activity against human KM12 cells assessed as growth inhibition at 10 uM relative to control; method in brief: as §1
SW-620 = experiment: Antitumor activity against human SW-620 cells assessed as growth inhibition at 10 uM relative to control
Method in brief: (§2)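 Drug exposure 48 h at 37 °C, 5% CO2. Adherent cells fixed with cold TCA (10% final), suspension cells with TCA (16% final). Stained with 0.4% SRB in 1% acetic acid, dissolved in 10 mM Tris, A515. Growth relative to time-zero and untreated control.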

SF-268 = experiment: Antitumor activity against human SF-268 cells assessed as growth inhibition at 10 uM relative to control; method in brief: as §1
SF-539 = experiment: Antitumor activity against human SF-539 cells assessed as growth inhibition at 10 uM relative to control; method in brief: as §1
SNB-19 = experiment: Antitumor activity against human SNB-19 cells assessed as growth inhibition at 10 uM relative to control; method in brief: as §2
SNB-75 = experiment: Antitumor activity against human SNB-75 cells assessed as growth inhibition at 10 uM relative to control; method in brief: as §2
U-251 = experiment: Antitumor activity against human U-251 cells assessed as growth inhibition at 10 uM relative to control; method in brief: as §2
LOX IMVI = experiment: Antitumor activity against human LOX IMVI cells assessed as growth inhibition at 10 uM relative to control; method in brief: as §1
Malme-3M = experiment: Antitumor activity against human Malme-3M cells assessed as growth inhibition at 10 uM relative to control; method in brief: as §1
M14 = experiment: Antitumor activity against human M14 cells assessed as growth inhibition at 10 uM relative to control; method in brief: as §1
MDA-MB-435 = experiment: Antitumor activity against human MDA-MB-435 cells assessed as growth inhibition at 10 uM relative to control; method in brief: as §1
SK-MEL-2 = experiment: Antitumor activity against human SK-MEL-2 cells assessed as growth inhibition at 10 uM relative to control; method in brief: as §1
SK-MEL-28 = experiment: Antitumor activity against human SK-MEL-28 cells assessed as growth inhibition at 10 uM relative to control; method in brief: as §2
SK-MEL-5 = experiment: Antitumor activity against human SK-MEL-5 cells assessed as growth inhibition at 10 uM relative to control; method in brief: as §2
UACC-257 = experiment: Antitumor activity against human UACC-257 cells assessed as growth inhibition at 10 uM relative to control; method in brief: as §2
UACC-62 = experiment: Antitumor activity against human UACC-62 cells assessed as growth inhibition at 10 uM relative to control; method in brief: as §2
OVCAR-3 = experiment: Antitumor activity against human OVCAR-3 cells assessed as growth inhibition at 10 uM relative to control; method in brief: as §1
OVCAR-5 = experiment: Antitumor activity against human OVCAR-5 cells assessed as growth inhibition at 10 uM relative to control; method in brief: as §1
OVCAR-8 = experiment: Antitumor activity against human OVCAR-8 cells assessed as growth inhibition at 10 uM relative to control; method in brief: as §1
NCI/ADR-RES = experiment: Antitumor activity against human NCI-ADR-RES cells assessed as growth inhibition at 10 uM relative to control; method in brief: as §1
SK-OV-3 = experiment: Antitumor activity against human SK-OV-3 cells assessed as growth inhibition at 10 uM relative to control; method in brief: as §2
786-0 = experiment: Antitumor activity against human 786-0 cells assessed as growth inhibition at 10 uM relative to control; method in brief: as §1
A498 = experiment: Antitumor activity against human A498 cells assessed as growth inhibition at 10 uM relative to control; method in brief: as §1
ACHN = experiment: Antitumor activity against human ACHN cells assessed as growth inhibition at 10 uM relative to control; method in brief: as §1
CAKI-1 = experiment: Antitumor activity against human CAKI-1 cells assessed as growth inhibition at 10 uM relative to control; method in brief: as §1
RXF 393 = experiment: Antitumor activity against human RXF 393 cells assessed as growth inhibition at 10 uM relative to control; method in brief: as §1
SN12C = experiment: Antitumor activity against human SN12C cells assessed as growth inhibition at 10 uM relative to control; method in brief: as §2
TK-10 = experiment: Antitumor activity against human TK-10 cells assessed as growth inhibition at 10 uM relative to control; method in brief: as §2
PC-3 = experiment: Antitumor activity against human PC-3 cells assessed as growth inhibition at 10 uM relative to control; method in brief: as §1
DU-145 = experiment: Antitumor activity against human DU-145 cells assessed as growth inhibition at 10 uM relative to control; method in brief: as §1
MCF7 = experiment: Antitumor activity against human MCF7 cells assessed as growth inhibition at 10 uM relative to control; method in brief: as §1
BT-549 = experiment: Antitumor activity against human BT-549 cells assessed as growth inhibition at 10 uM relative to control; method in brief: as §1
T47D = experiment: Antitumor activity against human T47D cells assessed as growth inhibition at 10 uM relative to control; method in brief: as §2

Work on `N#Cc1c(-c2ccc(Cl)cc2)nc(N/N=C2/C(=O)Nc3ccccc32)nc1N1CCOCC1` yielded an inhibition of growth at 10 µM (CCRF-CEM) of less than 1%, an inhibition of growth at 10 µM (K562) of less than 1% and an inhibition of growth at 10 µM (MOLT-4) of less than 1%. It also gave an inhibition of growth at 10 µM (RPMI-8226) of less than 1%, an inhibition of growth at 10 µM (EKVX) of less than 1% and an inhibition of growth at 10 µM (NCI-H226) of less than 1%. For the same compound, the inhibition of growth at 10 µM (NCI-H23) was less than 1%, the inhibition of growth at 10 µM (NCI-H322M) was less than 1% and the inhibition of growth at 10 µM (NCI-H522) was less than 1%. The inhibition of growth at 10 µM (COLO 205) was 1%, the inhibition of growth at 10 µM (HCT-116) was 10.5% and the inhibition of growth at 10 µM (HCT-15) was 1%. The inhibition of growth at 10 µM (HT-29) was less than 1%, the inhibition of growth at 10 µM (KM12) was less than 1% and the inhibition of growth at 10 µM (SW-620) was 10.1%. For the same compound, the inhibition of growth at 10 µM (SF-268) was less than 1%, the inhibition of growth at 10 µM (SF-539) was less than 1% and the inhibition of growth at 10 µM (SNB-19) was less than 1%. The inhibition of growth at 10 µM (SNB-75) was 21%, the inhibition of growth at 10 µM (U-251) was less than 1% and the inhibition of growth at 10 µM (LOX IMVI) was less than 1%. It also gave an inhibition of growth at 10 µM (Malme-3M) of less than 1%, an inhibition of growth at 10 µM (M14) of less than 1% and an inhibition of growth at 10 µM (MDA-MB-435) of less than 1%. For the same compound, the inhibition of growth at 10 µM (SK-MEL-2) was less than 1%, the inhibition of growth at 10 µM (SK-MEL-28) was less than 1% and the inhibition of growth at 10 µM (SK-MEL-5) was less than 1%. The inhibition of growth at 10 µM (UACC-257) was less than 1%, the inhibition of growth at 10 µM (UACC-62) was less than 1% and the inhibition of growth at 10 µM (OVCAR-3) was less than 1%. The inhibition of growth at 10 µM (OVCAR-5) was less than 1%, the inhibition of growth at 10 µM (OVCAR-8) was less than 1% and the inhibition of growth at 10 µM (NCI/ADR-RES) was less than 1%. It also gave an inhibition of growth at 10 µM (SK-OV-3) of less than 1%, an inhibition of growth at 10 µM (786-0) of less than 1% and an inhibition of growth at 10 µM (A498) of less than 1%. The inhibition of growth at 10 µM (ACHN) was less than 1%, the inhibition of growth at 10 µM (CAKI-1) was less than 1% and the inhibition of growth at 10 µM (RXF 393) was less than 1%. The inhibition of growth at 10 µM (SN12C) was less than 1%, the inhibition of growth at 10 µM (TK-10) was less than 1% and the inhibition of growth at 10 µM (PC-3) was less than 1%. The inhibition of growth at 10 µM (DU-145) was less than 1%, the inhibition of growth at 10 µM (MCF7) was 1% and the inhibition of growth at 10 µM (BT-549) was less than 1%. The inhibition of growth at 10 µM (T47D) was less than 1%.
In the case of `CSc1nc(O)c(C#N)c(-c2ccc(Cl)cc2)n1`, the inhibition of growth at 10 µM (CCRF-CEM) was less than 1%, the inhibition of growth at 10 µM (K562) was less than 1% and the inhibition of growth at 10 µM (MOLT-4) was less than 1%. For the same compound, the inhibition of growth at 10 µM (RPMI-8226) was less than 1%, the inhibition of growth at 10 µM (EKVX) was less than 1% and the inhibition of growth at 10 µM (NCI-H226) was less than 1%. The inhibition of growth at 10 µM (NCI-H23) was less than 1%, the inhibition of growth at 10 µM (NCI-H322M) was less than 1% and the inhibition of growth at 10 µM (NCI-H522) was less than 1%. The inhibition of growth at 10 µM (COLO 205) was less than 1%, the inhibition of growth at 10 µM (HCT-116) was less than 1% and the inhibition of growth at 10 µM (HCT-15) was less than 1%. It also gave an inhibition of growth at 10 µM (HT-29) of less than 1%, an inhibition of growth at 10 µM (KM12) of less than 1% and an inhibition of growth at 10 µM (SW-620) of less than 1%. For the same compound, the inhibition of growth at 10 µM (SF-268) was less than 1%, the inhibition of growth at 10 µM (SF-539) was less than 1% and the inhibition of growth at 10 µM (SNB-19) was less than 1%. The inhibition of growth at 10 µM (SNB-75) was 11.3%, the inhibition of growth at 10 µM (U-251) was less than 1% and the inhibition of growth at 10 µM (LOX IMVI) was less than 1%. For the same compound, the inhibition of growth at 10 µM (Malme-3M) was less than 1%, the inhibition of growth at 10 µM (M14) was less than 1% and the inhibition of growth at 10 µM (MDA-MB-435) was less than 1%. It also gave an inhibition of growth at 10 µM (SK-MEL-2) of less than 1%, an inhibition of growth at 10 µM (SK-MEL-28) of less than 1% and an inhibition of growth at 10 µM (SK-MEL-5) of less than 1%. It also gave an inhibition of growth at 10 µM (UACC-257) of less than 1%, an inhibition of growth at 10 µM (UACC-62) of less than 1% and an inhibition of growth at 10 µM (OVCAR-3) of less than 1%. For the same compound, the inhibition of growth at 10 µM (OVCAR-5) was less than 1%, the inhibition of growth at 10 µM (OVCAR-8) was less than 1% and the inhibition of growth at 10 µM (NCI/ADR-RES) was less than 1%. For the same compound, the inhibition of growth at 10 µM (SK-OV-3) was less than 1%, the inhibition of growth at 10 µM (786-0) was less than 1% and the inhibition of growth at 10 µM (A498) was less than 1%. It also gave an inhibition of growth at 10 µM (ACHN) of less than 1%, an inhibition of growth at 10 µM (CAKI-1) of less than 1% and an inhibition of growth at 10 µM (RXF 393) of less than 1%. For the same compound, the inhibition of growth at 10 µM (SN12C) was less than 1%, the inhibition of growth at 10 µM (TK-10) was less than 1% and the inhibition of growth at 10 µM (PC-3) was less than 1%. The inhibition of growth at 10 µM (DU-145) was less than 1%, the inhibition of growth at 10 µM (MCF7) was 11% and the inhibition of growth at 10 µM (BT-549) was less than 1%. It also gave an inhibition of growth at 10 µM (T47D) of less than 1%.
